This is a sample that favours compounds with a hit; in the whole collection about 2.5% have one here.
ERAP1 HTS inh – human ERAP1 aminopeptidase inhibitors, primary screen, biochemical, single point, plate reader; recombinant ERAP1, Leu-AMC fluorescence, 60 min; inhibition, % at 10.7 µM; 0.15% of 340,000 active; AID 652197, 2013;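 active = mean replicate inhibition of at least 30%, or all replicates individually reaching that 30% level; inactive = mean below 30% and not every replicate reaching it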;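 note: 0% = neutral control wells and 100% = L-leucinethiol positive control wells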
DENV2 CPE – inhibitors of DENV2 cytopathic effect, primary screen, cell-based, plate reader, single concentration; 1.7% of 350,000 active; AID 651640, 2012; CPE inhibition, % at 9.99 µM; DENV2-infected cells, cytopathic effect rescue; in the data active = CPE inhibition above about 20%, passing the limit was not always enough; inconclusive = no clear call, values can overlap the other calls; tested in BHK-21 cells;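 note: 0% = median of neutral control wells and 100% = median of positive control wells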
PglD inh – C. jejuni PglD acetyltransferase inhibitors, primary screen, biochemical, DTNB colorimetric, single point | 0.098% of 360,000 active | purified PglD enzyme, DTNB colorimetric CoA detection | inhibition, % at 12.5 µM | AID 602405, 2012; in the data active = inhibition above about 16%, passing the limit was not always enough; inconclusive = no clear call, values can overlap the other calls
SIRT5 inh – SIRT5 desuccinylase inhibitors, primary screen, biochemical, fluorescence imaging, single point, set 5; NAD-dependent protein deacylase sirtuin-5, mitochondrial (Homo sapiens), Q9NXA8; Purified SirT5, succinyl-peptide AMC, trypsin-coupled fluorescence; inhibition, % at 15 µM; 1.1% of 330,000 active; in the data active = inhibition above about 15%; inconclusive = no clear call, values can overlap the other calls
E-sel inducer – E-selectin induction in HUVECs, primary screen, imaging, HUVEC, immunofluorescence imaging, single point | 0.37% of 260,000 active | AID 686992, 2013 | activation, % at 7.58 µM | normalized: neutral wells 0, TNF-alpha wells 100 | P16581;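 active = mean E-selectin-positive cell signal at least 10% of the positive control, reached in at least 60% of replicates, without over 20% cell loss; inconclusive = no rule given, readout overlaps actives, possibly toxicity-flagged; inactive = the rest, including those meeting only one limit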
Target sequence (P16581 whole entry, looked up): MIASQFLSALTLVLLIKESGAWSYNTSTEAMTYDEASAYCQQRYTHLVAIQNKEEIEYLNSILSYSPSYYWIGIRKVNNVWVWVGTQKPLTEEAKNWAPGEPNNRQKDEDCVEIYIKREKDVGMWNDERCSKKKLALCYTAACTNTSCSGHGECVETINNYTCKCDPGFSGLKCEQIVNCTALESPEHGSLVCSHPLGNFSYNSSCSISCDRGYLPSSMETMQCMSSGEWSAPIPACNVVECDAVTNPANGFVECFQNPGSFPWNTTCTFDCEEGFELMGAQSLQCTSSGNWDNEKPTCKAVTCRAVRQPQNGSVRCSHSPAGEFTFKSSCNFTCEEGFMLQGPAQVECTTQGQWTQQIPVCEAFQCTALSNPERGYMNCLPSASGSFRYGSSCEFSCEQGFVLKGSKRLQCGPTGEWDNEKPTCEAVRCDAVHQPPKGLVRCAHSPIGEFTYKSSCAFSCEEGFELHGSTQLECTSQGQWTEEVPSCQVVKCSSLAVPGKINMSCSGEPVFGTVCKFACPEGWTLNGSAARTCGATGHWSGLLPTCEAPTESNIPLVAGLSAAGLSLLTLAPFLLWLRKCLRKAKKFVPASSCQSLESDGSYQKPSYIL
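Assay system: HUVEC, human umbilical vein endothelial cells / Amount: 3,000 HUVEC/well / Controls: TNF-alpha positive control, DMSO neutral control / Compound dosing: single concentration / Medium: EGM-2 over gelatin coat / Evaluation: percent E-selectin-positive cells / Signal: immunofluorescence imaging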
Active calls of the source: *; ? = inconclusive; . = no result given; ! = a repeat was not active.

SMILES	ERAP1 HTS inh	DENV2 CPE	PglD inh	SIRT5 inh	E-sel inducer
C[C@H]1CN([C@@H](C)CO)C(=O)c2cc(NC(=O)c3ccncc3)ccc2O[C@H]1CN(C)Cc1ccc(C(=O)O)cc1	2	42*!	1	1	0
COc1ccc(S(=O)(=O)N(C)C[C@H]2OCCCC[C@H](C)Oc3ccc(NS(=O)(=O)c4ccc(Cl)cc4)cc3C(=O)N([C@@H](C)CO)C[C@H]2C)cc1	.	14	.	17*	0
C[C@@H]1CCCCO[C@H](CN(C)S(=O)(=O)c2ccc(Cl)cc2)[C@H](C)CN([C@H](C)CO)C(=O)c2cc(NS(=O)(=O)c3ccc(F)cc3)ccc2O1	5	-13	3	20*	.
C[C@H](CO)N1C[C@H](C)[C@@H](CN(C)Cc2ccccn2)Oc2cc(-c3cncnc3)ccc2S1(=O)=O	-1	14	0	0	0
C/C=C/c1ccc([C@@H]2[C@@H](CN(CC)C(=O)CC)N(C(=O)C3CCC3)[C@H]2CO)cc1	.	25*	1	3	0
CNC[C@@H]1OCCCC[C@H](C)Oc2ccc(NS(C)(=O)=O)cc2C(=O)N([C@@H](C)CO)C[C@@H]1C	4	132*	8	5	0
CCn1cnc2c(Nc3cc(F)cc(F)c3)nc(C#N)nc21	-3	-1	3	0	0
O=C(NC1CCCCC1)c1ccc(S(=O)(=O)c2ccccc2)cc1	-5	4	.	40*	.
O=C(Cc1ccncc1)NCC[C@@H]1CC[C@@H](NC(=O)Nc2cccc(F)c2)[C@@H](CO)O1	-3	23*	-3	-1	0
O=C(C[C@@H]1C[C@H]2c3cc(NS(=O)(=O)c4ccc(F)cc4)ccc3O[C@H]2[C@H](CO)O1)NCc1ccc(-c2ccccc2)cc1	2	-2	0	20*	0
CCOc1cccc(CN2CCCC(N3CCN(c4cccc(Cl)c4)CC3)C2)c1O (stereo unspecified)	-1	?	1	69*	.
CCCCNC(=O)c1onc(CSc2cccc(OCC)c2)c1C(=O)O	.	24*	0	.	0
N#C[C@@H]1[C@H](c2ccccc2C2=CCCC2)[C@H](CO)N1C(=O)C1CC1	1	22*	.	3	0
COCC(=O)N1CCCCN2[C@H](CO)[C@@H](c3ccc(C#Cc4cccnc4)cc3)[C@H]2C1	1	32*	-2	0	0
CO[C@H]1CN(C)C(=O)c2cc(NS(=O)(=O)c3c(C)noc3C)ccc2OC[C@@H](C)NC[C@H]1C	3	?	0	-1	0
Cc1cc(Br)ccc1SCC(=O)OCC(O)=C(C#N)c1nc2ccccc2[nH]1	2	2	-6	.	0
C[C@@H]1CCCCO[C@@H](CN(C)Cc2ccc(C(F)(F)F)cc2)[C@@H](C)CN([C@H](C)CO)C(=O)c2cc(NC(=O)Nc3cccc4ccccc34)ccc2O1	.	-10	0	.	0
Cc1ccc(S(=O)(=O)N2CCN(C(=O)COC(=O)Cc3ccc(Cl)cc3)CC2)c(C)c1	-4	25*	5	3	.
COCC#Cc1ccc([C@H]2[C@H]3CN(S(=O)(=O)c4cccc(OC)c4)CCCCN3[C@H]2CO)cc1	-1	23*	-13	10	-1
C[C@@H]1CN([C@H](C)CO)C(=O)c2cc(NS(=O)(=O)c3ccc(F)cc3)ccc2O[C@@H](C)CCCCO[C@@H]1CN(C)Cc1ccc2c(c1)OCO2	-1	-1	-2	1	.
CN(CC(=O)Nc1ccc(F)cc1)C(=O)COC(=O)c1nc(Cl)ccc1Cl	-6	73*	1	1	0
CS(=O)(=O)N1CCCCN2[C@H](CO)[C@@H](c3ccc(C4=CCCC4)cc3)[C@H]2C1	.	0	-1	.	0
C#CCC(NC(=O)c1ccc(C(F)(F)F)cc1)C(=O)NCCC (stereo unspecified)	-1	10	8	-9	0
C/C=C/c1ccc2c(c1)O[C@H](CN(C)CC1CCCC1)[C@@H](C)CN([C@H](C)CO)S2(=O)=O	-7	-4	2	15*	1
COc1cccc(-c2cnc3c(NC=O)cc(-c4ccncc4)cn23)c1	0	65*	0	.	-1
SMILES	ERAP1 HTS inh	DENV2 CPE	PglD inh	SIRT5 inh	E-sel inducer
COc1ccc2ccccc2c1-c1c(OC)ccc2ccccc12	1	26*	1	-2	.
CCCNC(=O)N1[C@@H]2CNC[C@H]1C2c1ccc(/C=C/c2ccccc2)cc1 (stereo partly specified)	0	-12	.	-6	0
CC1(C)OC1(C#N)c1ccccc1 (stereo unspecified)	-1	-15	-6	-6	0
COc1cccc(N(CC(=O)Nc2ccccc2C(=O)N2CCCC2)S(C)(=O)=O)c1	-1	5	-6	-2	.
CCCN1C[C@H](C)[C@@H](OC)CN(C)C(=O)c2cc(NC(=O)c3ccc(F)cc3)ccc2OC[C@@H]1C	1	-8	3	8	0
Cc1ccc(S(N)(=O)=O)cc1	0	52*	2	.	.
COc1cc(/C=C2/NC(=O)NC2=O)cc(Br)c1OCc1ccc(C(=O)O)cc1	9	1	.	15*	.
CCCCCC(=O)N1C[C@@H](n2cc(C3CC3)nn2)[C@H](O)C[C@@H]1c1ccccc1	-1	25*	-4	-7	.
O=c1c2ccccc2ncn1-c1ccc(Cl)cc1Cl	2	-5	0	2	0
Cc1cccc(NC(=O)CNC(=O)c2cc(C3CC3)nn2-c2ccccc2)c1C	-2	6	3	0	-1
C[C@@H]1CN([C@@H](C)CO)C(=O)c2cc(NC(=O)c3ccccc3)ccc2O[C@@H](C)CCCCO[C@@H]1CN(C)C(=O)CCCN(C)C	1	-5	2	-5	1
COc1ccccc1CN1CCCC(N2CCN(c3ccccc3OC)CC2)C1 (stereo unspecified)	1	29*	5	2	.
C[C@H](CO)N1C[C@H](C)[C@@H](CN(C)S(=O)(=O)c2ccc(F)cc2)Oc2cc(C3=CCCCC3)ccc2S1(=O)=O	1	10	1	19*	0
O=C(C[C@@H]1C[C@H]2c3cc(NS(=O)(=O)c4ccc(F)cc4)ccc3O[C@H]2[C@@H](CO)O1)NCCc1ccccc1	3	?	-2	1	-1
O=C(CCC(=O)Nc1cccc(Cl)c1)N/N=C/c1cc([N+](=O)[O-])ccc1O	12	.	.	15*	.
O=C1C(Cl)=C(N2CCCCCC2)C(=O)N1c1ccc(Cl)cc1	-1	76*	1	0	0
